# TRPC6 activator: mouse TRPC6 channel activation; HEK293-TRPC6 membrane potential dye fluorescence; active compounds read high; B-score at 10 µM; 310,000 compounds, 0.13% hits;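 active = B-score of the integrated fluorescence ratio above library mean plus 3 SD, and starting fluorescence ratio within library mean plus 5 SD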;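 note: higher score means more depolarization so channel activation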
# Target sequence (Q61143 whole entry, looked up): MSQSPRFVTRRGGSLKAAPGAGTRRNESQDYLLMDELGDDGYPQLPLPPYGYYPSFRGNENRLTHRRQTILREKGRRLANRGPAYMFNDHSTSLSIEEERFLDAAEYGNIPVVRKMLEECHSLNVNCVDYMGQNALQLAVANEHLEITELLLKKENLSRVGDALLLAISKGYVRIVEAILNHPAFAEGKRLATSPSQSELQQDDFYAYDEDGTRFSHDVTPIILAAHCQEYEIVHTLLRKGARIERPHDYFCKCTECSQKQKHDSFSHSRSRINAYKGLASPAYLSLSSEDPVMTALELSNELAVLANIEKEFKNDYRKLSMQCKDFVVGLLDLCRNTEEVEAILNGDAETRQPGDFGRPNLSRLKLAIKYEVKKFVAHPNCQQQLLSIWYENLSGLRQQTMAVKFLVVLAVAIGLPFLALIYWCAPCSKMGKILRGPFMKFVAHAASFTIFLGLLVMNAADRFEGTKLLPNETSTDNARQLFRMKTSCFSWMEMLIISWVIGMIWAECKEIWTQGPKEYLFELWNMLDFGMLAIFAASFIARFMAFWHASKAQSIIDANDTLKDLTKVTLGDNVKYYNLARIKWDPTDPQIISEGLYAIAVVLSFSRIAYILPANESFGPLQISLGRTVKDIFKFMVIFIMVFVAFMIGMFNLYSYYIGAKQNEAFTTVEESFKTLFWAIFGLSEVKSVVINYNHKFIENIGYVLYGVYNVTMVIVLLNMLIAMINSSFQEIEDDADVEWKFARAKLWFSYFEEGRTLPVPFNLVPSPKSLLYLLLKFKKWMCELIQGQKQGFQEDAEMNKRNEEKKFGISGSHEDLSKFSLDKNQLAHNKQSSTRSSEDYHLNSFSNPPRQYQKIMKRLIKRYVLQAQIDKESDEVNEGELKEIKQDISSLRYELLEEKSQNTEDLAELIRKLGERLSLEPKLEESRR
# TRPC6 inhibitor: mouse TRPC6 channel inhibition; Q61143; HEK293-TRPC6, membrane potential dye, ACh-evoked depolarization; active compounds read low; B-score at 10 µM; 310,000 compounds, 1.1% hits; AID 2553;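 active = B-score under library mean minus 3 SD, initial fluorescence not abnormally high, positive integrated signal ratio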;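 note: B-score derived from integrated fluorescence ratio over the kinetic read; more negative B-score means stronger inhibition of depolarization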
# TRPC4 PAM: allosteric potentiators of mouse TRPC4 channel. Q9QUQ5. HEK293 TRPC4beta/mu-opioid, DAMGO EC20, Fluo-4 Ca2+ flux; active compounds read high. B-score at 10 µM. 310,000 compounds, 0.42% hits;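 active = B-score of calcium response area above 5 SD of library B-scores, with initial fluorescence ratio within 5 SD of library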;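 note: B-score of integrated fluorescence ratio over time as area under calcium response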
# TRPC4 agonist: TRPC4 (mouse) channel activation; Q9QUQ5; AID 2237; HEK293 TRPC4beta/mu-opioid, Fluo4 calcium fluorescence; active compounds read high; 310,000 compounds, 0.49% hits; B-score at 10 µM;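 active = B-score above 5 SD of library B-scores, and initial fluorescence ratio not above library mean plus 5 SD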;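 note: positive B-score marks a calcium rise read as TRPC4 activation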
#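 Assay system – TRPC4beta and mu-opioid receptor HEK293 stable cells · Measured by – Fluo4 fluorescence, kinetic · Schedule – dye loading 45 min room temperature, 110 s kinetic read · Read-out – B-scored integrated calcium fluorescence ratio · Controls – buffer and maximal DAMGO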
# TRPC4 block: blocks the mouse TRPC4 cation channel. 300,000 compounds, 0.39% hits. B-score at 10 µM. Q9QUQ5. HEK293 TRPC4beta/mu-opioid, DAMGO-evoked Fluo4 calcium flux; active compounds read low;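 active = B-score over 3 SD under the library average, no early fluorescence shift, positive overall ratio signal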
#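 Assay system: HEK293 cells with stable TRPC4beta plus mu-opioid receptor expression. Dosing: single dose. Measured by: Fluo4 Ca2+ flux fluorescence. Also added: DAMGO in two steps, submaximal then maximal. Read-out: B score from integrated Fluo4 fluorescence ratio.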
# TRPC4 sel inh 2: mouse TRPC4 off-target activity of TRPC6 inhibitors, second screen | shares compounds with TRPC6 inhibitor | HEK293 TRPC4/MOR, membrane potential dye fluorescence; channel activated by saturating DAMGO dose | inhibition, % at 10 µM | 920 compounds, 42% hits;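 active = compounds whose fluorescence signal differed from control wells by over 3 SD, either direction, in both duplicate plates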
# TRPC4 spec: selectivity of TRPC6 inhibitors: effect on mouse TRPC4 | AID 2777 | shares compounds with TRPC6 inhibitor | activity change, negative = inhibition, % at 10 µM | HEK293 TRPC4/mu-opioid, membrane potential fluorescence | 920 compounds, 61% hits;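 active = rise or fall in signal beyond 3 SD of buffer-only wells in both replicate plates, either sign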;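 note: integrated kinetic ratio of fluorescence range over baseline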
# HEK293 MPD ctr 2-1: parental HEK293 nonspecific activity of TRPC6 inhibitors, second screen; shares compounds with TRPC6 inhibitor; parental HEK293 membrane potential dye fluorescence; maximal acetylcholine challenge after compound addition; signal change vs control, % at 10 µM; 920 compounds, 31% hits;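 active = membrane potential signal moving either way by over 3 SD of the maximum-effect control, in both duplicate plates, meaning non-specific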
# HEK293 MPD ctr-1: counter-screen for TRPC6 inhibitors: effect in parental HEK293 cells; parental HEK293 membrane potential dye fluorescence; shares compounds with TRPC6 inhibitor; membrane potential signal change, % at 10 µM; AID 2780; 920 compounds, 60% hits;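 active = membrane potential signal shifting up or down by more than 3 SD of buffer-only wells, on both duplicate plates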
# HEK293 MPD ctr-2: parental HEK293 nonspecific activity of TRPC6 modulators; shares compounds with TRPC6 inhibitor; membrane potential dye fluorescence; membrane potential signal change, % at 10 µM; 2,400 compounds, 51% hits; AID 488924;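 active = membrane potential signal moves up or down beyond 5 SD from buffer-only wells, on both duplicate plates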
# HEK293 MPD ctr 2-2: parental HEK293 nonspecific activity of TRPC6 modulators, second screen. shares compounds with TRPC6 inhibitor. membrane potential dye fluorescence; after compound, maximal acetylcholine stimulation. inhibition, % at 10 µM. 2,400 compounds, 14% hits. AID 488926;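 active = membrane potential signal drops by more than 5 SD from the mean control signal, in both duplicate plates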;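 note: plate controls were acetylcholine ECmax control wells for no effect and buffer only wells for full effect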
# TRPC4/MOR mod: tests whether TRPC6 modulators also affect mouse TRPC4; HEK293 TRPC4/mu-opioid, membrane potential fluorescence; 2,400 compounds, 69% hits; percent change from control (negative = decrease, positive = increase), % at 10 µM; shares compounds with TRPC6 inhibitor;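 active = membrane potential signal moved up or down beyond 5 SD of buffer control wells, in both duplicate plates, actives on both sides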;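 note: plate controls were assay buffer wells for no effect and DAMGO maximal-effect wells for full effect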
# TRPC4 ctr inh 2: mouse TRPC4 off-target activity of TRPC6 modulators, second screen; inhibition, % at 10 µM; shares compounds with TRPC6 inhibitor; AID 488928; HEK293 TRPC4/mu-opioid, membrane potential dye fluorescence; stimulated with maximal-effect DAMGO; 2,400 compounds, 55% hits;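 active = drop in membrane potential signal beyond 5 SD of the control wells in both duplicate plates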;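 note: TRPC4 counter screen for TRPC6 hits run under conditions tuned for TRPC6 not TRPC4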
# TRPC6 block conf: mouse TRPC6 inhibitor confirmation. shares compounds with TRPC6 inhibitor. HEK293-TRPC6, membrane potential dye, ACh-evoked depolarization. inhibition, % at 10 µM. 3,300 compounds, 43% hits;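 active = fluorescence ratio falls more than 5 SD below the full-stimulation control mean, in both duplicate runs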;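 note: integrated fluorescence ratio of peak minus minimum over baseline after agonist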
# TRPC6 act conf: confirmation of mouse TRPC6 activators. shares compounds with TRPC6 inhibitor. HEK293-TRPC6 membrane potential dye fluorescence, FDSS. activation, % at 10 µM. 2,800 compounds, 11% hits. AID 488961;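 active = ratio signal rise beyond 5 SD above unstimulated control wells' mean, seen in both duplicate runs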;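 note: plate controls were buffer EC0 wells for no effect and acetylcholine ECmax response for full effect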
# * marks the source's active call; other numbers are inactive results; i = inactive; . = no result given. Most compounds without a hit are left out; they make up all but 2.3% or so of the library.
SMILES,TRPC6 activator,TRPC6 inhibitor,TRPC4 PAM,TRPC4 agonist,TRPC4 block,HEK293 MPD ctr-2,HEK293 MPD ctr 2-2,TRPC4/MOR mod,TRPC4 ctr inh 2,TRPC6 block conf,TRPC6 act conf,others
CC(C)Oc1ccccc1NC(=O)CSc1nccn1C,i,i,i,i,i,.,.,.,.,.,.,
O=[N+]([O-])c1ncccc1OCc1ccc(Cl)c(Cl)c1,i,i,i,i,i,.,.,.,.,.,.,
Cc1c(C(=O)Nc2c(C)n(C)n(-c3ccccc3)c2=O)oc2ccc(Cl)cc12,i,i,i,i,i,.,.,.,.,.,.,
Cc1ccc2nc(C)cc(NCCO)c2c1,i,-8.4*,i,i,i,-282%*,81%*,-48%*,54%*,58%*,i,
CCCCC(=O)Nc1cc(N(C)C)nc2ccccc12,i,i,i,i,i,.,.,.,.,.,.,
CN(C)CCC(=O)N1c2ccccc2Sc2ccc(C(F)(F)F)cc21,i,-6.3*,i,i,i,88%*,92%*,14%*,38%*,89%*,.,
Cc1ccc(CNC(=O)C(=O)NCC2CCCN2S(=O)(=O)c2cccs2)cc1 (centres undefined),i,i,i,i,i,.,.,.,.,.,.,
CC12CCC(C(=O)Nc3cccc(Cl)c3Cl)([C@H](Br)C1=O)C2(C)C (some centres undefined),i,i,i,i,i,.,.,.,.,.,.,
CCOC(=O)CC(=O)CSc1ccc2nnc(-c3ccc(F)cc3)n2n1,i,i,i,i,i,.,.,.,.,.,.,
CCN(CC)CCCCN1c2ccccc2Sc2ccccc21,i,-6.5*,i,i,i,i,i,i,69%*,48%*,i,
Cc1ccc2nc3c(cc(S(=O)(=O)c4ccccc4)c(=N)n3Cc3ccco3)c(=O)n2c1,i,-5.5*,i,i,i,i,i,i,i,i,i,
Cc1cccc(C(=O)NNC2=C(C(=O)C(F)(F)F)CCC2)c1O,i,-7.6*,i,i,i,.,.,.,.,i,i,TRPC4 sel inh 2=i;TRPC4 spec=-12%*;HEK293 MPD ctr 2-1=i;HEK293 MPD ctr-1=-190%*
CC12CCC(=O)N1C(C(=O)Nc1cc(C(F)(F)F)ccc1N1CCCCC1)CS2 (centres undefined),i,i,i,i,i,.,.,.,.,.,.,
CCN(CC)S(=O)(=O)c1ccc(N2CCOCC2)c(NC(=O)c2ccccc2)c1,i,i,i,i,i,.,.,.,.,.,.,
COc1ccccc1CNS(=O)(=O)c1cc2c3c(c1)CCN3C(=O)CC2,i,i,i,i,i,.,.,.,.,.,.,
CC1CN(C(=O)CSc2nnc(-c3ccc(Cl)cc3)n2C)CC(C)O1 (centres undefined),i,-5.2*,i,i,i,i,i,i,i,i,i,
CCCCOc1ccc(CN=C(N)N)cc1Cl,i,i,i,i,i,.,.,.,.,.,.,
C=CCn1c(=N)c(C#N)cc2c(=O)n3ccccc3nc21,i,-8.7*,i,i,i,-278%*,i,-44%*,38%*,i,i,
O=C(Nc1ccc(O)cc1)/C(=C\C=C\c1ccccc1)NC(=O)c1ccccc1,i,-5.6*,i,i,i,i,i,i,37%*,i,i,
Cc1cc(C)n(-c2nc(NCc3cccnc3)c3c4c(sc3n2)COC(C)(C)C4)n1,i,-7.4*,i,i,i,.,.,.,.,i,i,TRPC4 sel inh 2=i;TRPC4 spec=i;HEK293 MPD ctr 2-1=i;HEK293 MPD ctr-1=i
COc1ccc(C2C3=C(CC(C)(C)CC3=O)Oc3ncn(CC(C)C)c(=N)c32)cc1 (centres undefined),i,i,i,i,i,.,.,.,.,.,.,
CCOC(=O)c1cc2cc([N+](=O)[O-])ccc2oc1=O,i,i,i,i,i,.,.,.,.,.,.,
Cc1nn(-c2cc(C)c3ccccc3n2)c2c1CCC2,i,-5.4*,i,i,i,i,i,i,i,i,i,
CCC(C)N(CCNC(=O)CC1Oc2ccc(C)cc2NC1=O)C1CCCCC1 (centres undefined),i,-8.4*,i,i,i,.,.,.,.,53%*,.,TRPC4 sel inh 2=i;TRPC4 spec=17%*;HEK293 MPD ctr 2-1=i;HEK293 MPD ctr-1=13%*
Cc1ccc(C)c(NS(=O)(=O)c2cc(C(=O)NCc3ccccn3)ccc2Cl)c1,i,i,i,i,i,.,.,.,.,.,.,
CCC(Sc1nc(N)c(NC(=O)c2ccc(Br)o2)c(=O)[nH]1)C(=O)O (centres undefined),i,i,i,i,i,.,.,.,.,.,.,
CCCCCCCCCn1c2c(c(=N)c3c1CCC3)CCC2,i,-6.3*,i,i,i,-169%*,i,-21%*,36%*,i,i,
O=C(Cn1nnc(-c2ccccc2F)n1)Nc1ccc2c(c1)OCCO2,i,i,i,i,i,.,.,.,.,.,.,
